pIC50: −log10 of the molar value. Active and inactive are the calls of the source. The calls are words filed in the database; no cut-off is given here.
Tests used:
[1] = Prooxidant effect on Cu2+-induced pBR322 DNA damage at 3 to 45 uM after 1 hr; assay type: functional
[2] = Antioxidant activity assessed as protection against AAPH-induced pBR322 plasmid DNA strand open circular form at 11 to 45 uM after 4 hrs by agarose gel electrophoresis; assay type: functional
How it was run: (§1)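 pBR 322 plasmid DNA incubated with AAPH (10 mM final) at 37 °C for 4 h, with or without antioxidant (0.35-45 μM final). Samples then run on agarose electrophoresis. Protection was judged from the supercoiled (S) band intensity against a control without AAPH. AAPH converts the DNA to the open circular (O) form.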

[3] = Antioxidant activity assessed as protection against AAPH-induced pBR322 plasmid DNA strand open circular form at 5 uM after 4 hrs by agarose electrophoresis; assay type: functional; how it was run: as §1
[4] = Antioxidant activity assessed as protection against AAPH-induced pBR322 plasmid DNA strand open circular form at <5 uM after 4 hrs by agarose gel electrophoresis; assay type: functional; how it was run: as §1
[5] = test system: Radical scavenging activity; assay: Antioxidant activity assessed as DPPH free radical scavenging activity within 10 mins; assay type: functional
[6] = Antioxidant activity against linoleic acid assessed as inhibition of beta-carotene bleaching at 12 uM after 180 mins; assay type: functional; parameters: scale not given: the % may be the effect or the level left
How it was run: (§2)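 Linoleic acid/β-carotene emulsion held at 50 °C for 180 min with antioxidant across a range of concentrations. Bleaching of β-carotene followed as A470. % A470 = (sample A470 at 180 min / at 0 min ×100) minus the same ratio for a no-antioxidant control.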

[7] = Prooxidant effect on Cu2+-induced pBR322 DNA damage at 0.35 to 45 uM after 1 hr; assay type: functional
How it was run: (§3)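 Pro-oxidant test: pBR322 plasmid incubated with 10 μM Cu2+ at 37 °C for 1 h with compound at final 0.35–45 μM. DNA damage judged by agarose gel electrophoresis.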

[8] = Antioxidant activity assessed as inhibition of AAPH-induced lipid peroxidation in human plasma LDL after 18 hrs by gel electrophoresis; assay type: functional, cell-free
How it was run: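 LDL oxidized with 10 mM AAPH for 18 h at 37 °C, with or without antioxidant. Azo initiator used instead of Cu2+ so that metal pro-oxidant effects are avoided. Read-out is anodic migration on agarose gel, with AAPH-oxidized LDL set as 100% migration.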

[9] = Antioxidant activity assessed as protection against AAPH-induced pBR322 plasmid DNA strand open circular form at 0.35 to 45 uM after 4 hrs by agarose gel electrophoresis; assay type: functional
How it was run: (§4)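 pBR322 plasmid DNA incubated with AAPH (final 10 mM) at 37 °C for 4 h, with or without antioxidant at final 0.35–45 μM. Agarose electrophoresis then compares supercoiled and open circular band intensities with a no-AAPH control.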

[10] = Antioxidant activity against linoleic acid assessed as inhibition of beta-carotene bleaching after 180 mins; assay type: functional; how it was run: as §2
[11] = Antioxidant activity assessed as protection against AAPH-induced pBR322 plasmid DNA strand open circular form at >= 45 uM after 4 hrs by agarose gel electrophoresis; assay type: functional; how it was run: as §4
[12] = Prooxidant effect on Cu2+-induced pBR322 DNA damage at 25 to 45 uM after 1 hr; assay type: functional; conditions: 23 and 45 uM; in the assay text read “23 and 45 uM” for “25 to 45 uM”; how it was run: as §3
[13] = test system: Radical scavenging activity; assay: Antioxidant activity assessed as DPPH free radical scavenging activity within 1 mins; assay type: functional

O=c1c(O)c(-c2ccc(O)c(O)c2)oc2cc(O)cc(O)c12
Activity [1]: Active | Activity [2]: Active | Activity [3]: inactive | Activity [4]: inactive

COc1cc(C=O)cc(OC)c1O [SYRINGALDEHYDE]
pIC50 [5]: < 4.00 | Activity [6]: 12% | Activity [7]: inactive | Activity [8]: inactive

COc1cc(CN(Cc2ccc(CN(Cc3cc(I)c(O)c(OC)c3)Cc3cc(I)c(O)c(OC)c3)cc2)Cc2cc(I)c(O)c(OC)c2)cc(I)c1O
Activity [9]: inactive | Activity [8]: Dose-dependent effect | Activity [10]: Active

COc1cc(CN(Cc2ccc(CN(Cc3ccc(O)c(OC)c3)Cc3ccc(O)c(OC)c3)cc2)Cc2ccc(O)c(OC)c2)ccc1O
Activity [11]: Active | Activity [12]: Active | Activity [8]: Dose-dependent effect | Activity [10]: Active

COc1cc(C=O)ccc1O [VANILLIN]
pIC50 [5]: < 4.00 | Activity [6]: < 5% | Activity [7]: inactive | Activity [8]: inactive

COc1cc(CN(Cc2ccc(CN(Cc3cc(OC)c(O)c(OC)c3)Cc3cc(OC)c(O)c(OC)c3)cc2)Cc2cc(OC)c(O)c(OC)c2)cc(OC)c1O
Activity [8]: Dose-dependent effect | Activity [1]: Active | Activity [2]: Active | Activity [3]: Active | Activity [4]: inactive | Activity [10]: Active

NCc1ccc(CN)cc1
Activity [6]: 16%

Cc1c(C)c2c(c(C)c1O)CCC(C)(C(=O)O)O2 (centres undefined) [TROLOX]
Activity [9]: inactive | Activity [7]: Active | pIC50 [13]: 4.56

Reference: ChEMBL document CHEMBL1156109, “Synthesis and antioxidant properties of dendritic polyphenols” (Bioorg Med Chem Lett, 2009)
